Assay outcomes deposited in PubChem BioAssay by several laboratories.
Lmaj promast = reduces viability of Leishmania major promastigotes; resazurin fluorescence viability; inhibition, % at 10 µM; 200,000 tested, 9% active; AID 1063; in the data active = inhibition above about 50%;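 also: promastigotes grown with compound for 44 hours at 28 °C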
CHOP inh = CHOP inhibition in unfolded protein response; CHO-K1 CHOP-promoter luciferase, tunicamycin-induced, 15-18 h; inhibition, % at 10 µM; 220,000 tested, 3.8% active; AID 2732;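 active = compounds that reduced the stress-induced luciferase reporter signal by more than about 70% of percent inhibition, limit read from the data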;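 also: 0% = tunicamycin plus vehicle and 100% = wells without tunicamycin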
T cruzi inh = T. cruzi replication inhibition | AID 1885 | 300,000 tested, 1.4% active | T. cruzi beta-gal in NIH3T3, luminescence, 90 h | inhibition, % (concentration not given with the values);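 active = mean inhibition across valid replicates above about 55%, limit read from the data; inconclusive = mean below that limit but half or more replicates reach it; inactive = mean below it, under half of replicates reach it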;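 also: signal also drops with host cell toxicity which is not excluded here; 0% = plate median of DMSO wells and 100% = zero luminescence signal; higher percent means less beta-gal luminescence so fewer parasites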
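Test system: β-gal T. cruzi (Tulahuen C4) inside NIH/3T3 cells / Quantity: 5,000 cells/well / Measured by: luminescence from GalScreen with 0.05% NP40, read after 60 min / Medium: DMEM plus 2% FBS / Measure: parasite load inhibition, % / Reagent: Tulahuen C4 trypomastigotes, 5000/well / Schedule: co-culture of at least 90 h after 3 h attachment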
Dynein transport = dynein cargo transport inhibition; 3617.4 mouse cells, GR-EGFP nuclear translocation imaging; test concentration mostly 20 µM; stimulated with dexamethasone, 1 µM; stronger effect = lower value; z-score, hits read low; 220,000 tested, 0.47% active; AID 1381;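 active = plate z-score of nuclear minus cytoplasmic receptor signal below a set negative limit, without overly bright fluorescence or cell loss, cut at about -3.5 in these data, passing the limit was not always enough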;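 also: z-score of nuclear minus cytoplasmic ring GR-EGFP intensity difference per well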
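Buffer or medium – tet-free medium with charcoal-stripped serum · Signal – automated 10x imaging of fixed Hoechst-stained cells · Also added – dexamethasone agonist, 1.0 µM final, for 30 min · Incubation – induction 48 h, compound 1 h, agonist 30 min · Read-out – GR-EGFP nuclear translocation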
UPR XBP1 act = activators of adaptive arm of unfolded protein response (XBP1). CHO-XBP1 luciferase reporter, IRE1-XBP1 UPR activation, luminescence; percent of tunicamycin response, DMSO as zero. activation, % at 20 µM. 330,000 tested, 0.33% active;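 active = versus positive control, 20 µM dose yields 30% or more activation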;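 also: 100% = tunicamycin at 10 µg/mL and 0% = DMSO only wells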
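assay system = CHO-XBP1 luciferase reporter cells | amount = 1000 cells/well | buffer or medium = F12 plus 10% FBS | compound dosing = single point, 20 µM final compound, 1% DMSO | incubation = 16-18 h cell attachment at 37 °C, then 6 h compound exposure | detection = Steady-Glo luminescence read | controls = tunicamycin 10 µg/mL and vehicle-only wells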
CHOP UPR activ = activators of apoptotic arm of unfolded protein response (CHOP) | CHO-CHOP luciferase reporter, UPR activation, luminescence; percent of tunicamycin response over DMSO baseline | activation, % at 10 µM | 330,000 tested, 0.34% active | AID 449763;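 active = at 10 µM dose, activation of 40% or more, normalized to positive control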;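 also: 100% = tunicamycin at 10 µg/mL and 0% = DMSO alone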
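Evaluation: % reporter activation, DMSO baseline versus tunicamycin full activation; System: CHO-CHOP luciferase reporter cell line; Input: 500 cells/well; Incubation: 6 h compound treatment, 37 °C; Measured by: Steady-Glo luciferase luminescence; Dosing: one dose, 10 µM in 0.5% DMSO; Buffer or medium: F12 medium, 10% FBS; Benchmarks: positive tunicamycin 10 µg/mL, negative DMSO alone.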
Active calls of the source: *; u = inconclusive; x = not tested or not shown. The entries come from a sample that favours hits as a whole.

SMILES	Lmaj promast	CHOP inh	T cruzi inh	Dynein transport	UPR XBP1 act	CHOP UPR activ
Cc1ccccc1NC(=O)C(C)O/N=C/c1cccc([N+](=O)[O-])c1 (configuration not stated)	66.1*	22.3	-3.7	1.23	-3.7	-2.0
COc1ccc(Nc2ncnc3scc(-c4ccc(OC)cc4)c23)cc1	87.8*	49.7	14.4	-0.208	4.1	1.2
CCOc1cccc(CN2CCCC(N3CCc4cc(OC)c(OC)cc4C3)C2)c1O (configuration not stated)	x	x	64.9*	x	-1.8	0.5
Cc1cc(Nc2ccccc2)c2c([N+](=O)[O-])ccc(C)c2n1	26.4	58.0	61.0*	-0.585	3.9	-1.7
CCN1C(=O)S/C(=C/c2ccsc2)C1=O	-1.8	13.4	-14.3	-1.01	0.6	3.7
FC(F)(F)c1cc(-c2ccc3c(c2)OCO3)nc(NCc2ccco2)n1	2.8	69.1	32.7	-0.537	1.6	-0.5
O=C(NCC1(c2ccccc2)CCCC1)c1ccccc1Br	55.0*	11.5	5.0	1.32	-1.3	0.0
CCCCOc1ccc(Cc2c(O)nc(SC)[nH]c2=O)cc1	x	x	9.6	x	-6.4	1.4
O=C(Nc1cccc([N+](=O)[O-])c1)c1ccncc1	9.2	9.2	2.8	0.116	-0.4	-0.8
C/C=C/c1ccc(OCCOc2ccc(C=O)cc2)c(OC)c1	81.7*	-6.1	-10.4	0.902	0.1	4.8
Cc1ccc(CNC(=O)CC(C)S(=O)(=O)c2ccc3c(c2)NC(=O)C(C)S3)cc1 (configuration not stated)	x	x	7.5	x	-2.6	2.1
Cc1c(C(=O)Oc2ccc(F)cc2)sc2ncn(Cc3cccc(F)c3)c(=O)c12	50.9*	41.0	-8.9	-0.125	-0.1	-0.4
CCC(c1nnnn1C1CCCC1)N1CCN(Cc2ccccc2)CC1 (configuration not stated)	81.1*	46.3	6.0	0.686	-1.9	1.4
CCn1c(=O)cc(OCC(=O)NCCCN2CC(C)CC(C)C2)c2ccccc21 (configuration not stated)	-3.8	14.1	12.3	-0.532	1.9	0.3
CC(C)CC1NC(=O)c2cc(Cl)ccc2-n2c1nc1ccc(F)cc1c2=O (configuration not stated)	x	x	x	x	-2.3	-1.2
CC(=O)COc1ccc2c(-c3cccc([N+](=O)[O-])c3)cc(=O)oc2c1	10.4	5.8	-7.5	-0.344	-0.3	0.2
O=C(CSc1nc2ccccc2c(=O)n1CCCN1CCOCC1)Nc1ccc(Br)cc1	x	x	x	x	-5.1	0.8
COCCN(C(=O)CCSc1ccc(F)cc1)c1c(N)n(Cc2ccccc2)c(=O)[nH]c1=O	x	x	x	x	-2.5	0.0
NNC(=O)Nc1cccc(C(F)(F)F)c1	-1.9	2.8	-7.1	-0.848	-1.6	-0.7
Cc1ccc(Nc2nnc(SCn3nnc4ccccc4c3=O)s2)cc1	69.2*	51.1	26.7	1.94	0.2	2.6
O=C(NCCN1CCOCC1)C(=O)NCC1OCCCN1S(=O)(=O)c1cc(F)ccc1F (configuration not stated)	x	x	-5.6	x	1.2	-2.3
CN1CCN(C(=O)c2cc(-c3ccccc3)on2)CC1	70.0*	23.3	0.7	0.227	3.4	-1.0
O=C(Nc1ccc(NC(=O)c2ccco2)cc1)c1ccco1	x	x	-5.5	x	-2.7	2.7
O=[N+]([O-])c1cccc(Cl)c1NCCNc1ncc(C(F)(F)F)cc1Cl	-5.7	78.8*	25.2	-0.426	1.6	-0.1
O=C(CCNS(=O)(=O)c1ccc2nsnc2c1)N1CCN(c2ccncc2)CC1	x	x	x	x	3.3	2.1
SMILES	Lmaj promast	CHOP inh	T cruzi inh	Dynein transport	UPR XBP1 act	CHOP UPR activ
c1cncc(C(c2nnnn2C2CCCC2)N2CCN(Cc3ccc4c(c3)OCO4)CC2)c1 (configuration not stated)	91.0*	56.3	53.7	1.18	0.8	-1.3
CCCCNC(=S)N(C)/N=C/c1ccccc1F	-6.5	77.2*	15.3	-0.536	-4.1	0.4
CC(C)c1cc(N2CCN(C(=O)c3ccco3)CC2)n2c(nc3ccccc32)c1C#N	51.8*	18.6	17.3	1.06	-3.5	-2.9
Fc1ccccc1C(c1nnnn1C1CCCC1)N1CCN(Cc2ccccc2)CC1 (configuration not stated)	61.4*	23.0	11.0	-0.475	-3.2	-1.0
O=C(c1ccc(-c2ccccc2)cc1)c1ccccc1C(=O)N1CCOCC1	50.8*	-22.7	-0.1	-0.506	3.4	1.1
CCOc1ccccc1-n1c(SCC(=O)Nc2nccs2)nnc1-c1ccoc1C	73.0*	69.1	11.8	-0.444	0.1	-0.8
Cc1csc(NC(=O)c2ccc(S(=O)(=O)N(C)c3ccccc3)cc2)n1	98.0*	17.4	23.0	-1.03	2.2	0.5
CCOc1ccc(S(=O)(=O)c2cn(C)c3cc(OC)c(OC)cc3c2=O)cc1	x	x	-2.3	x	-0.4	-0.4
CC1CC(C)CN(CCCSc2ccccc2)C1 (configuration not stated)	92.3*	15.0	4.7	0.37	-4.6	0.4
CCOC(=O)N1CCN(C(=O)c2ccc(C)c(S(=O)(=O)Nc3ccccc3)c2)CC1	-0.1	-17.5	-2.5	1.1	1.3	-0.4
c1ccc(-c2cccc(-c3ccccn3)n2)nc1	100.3*	x	51.8	-0.349	6.7	-4.0
CCOCCOc1cccc(C(=O)NC(c2ccccc2)C(C)C)c1 (configuration not stated)	8.7	3.3	-7.3	0.827	-3.8	-2.5
O=C(Cn1c(=O)oc2cc(S(=O)(=O)N3CCCC3)ccc21)N1CCc2ccccc2C1	99.6*	85.2*	2.8	0.536	-1.6	-0.6
O=C(Nc1cnn(C23CC4CC(CC(C4)C2)C3)c1)c1cnn2c(C(F)(F)F)cc(-c3ccco3)nc12	82.4*	41.0	-6.4	2.08	10.9	10.3
O=C(c1ccc(S(=O)(=O)Cc2cc(F)ccc2F)c([N+](=O)[O-])c1)N1CCCCC1	78.2*	27.4	-13.1	-0.284	-2.4	2.8
COc1cc(CNCCN2CCOCC2)ccc1OCc1c(Cl)cccc1Cl	86.4*	-16.3	49.1	-0.000292	-1.9	6.6
O=C(C(Cc1ccccc1)NS(=O)(=O)c1cccc2cccnc12)N1CCc2ccccc21 (configuration not stated)	93.6*	45.4	7.0	-1.39	0.3	0.4
Cc1cc(=O)[nH]c(-n2nc(C)c(Oc3ccccc3O)c2C)n1	4.6	-4.0	-15.6	-0.527	-0.2	-0.5
COc1ccc(-n2ncc3c2CC(C)(C)CC3NC(=O)CN2CCOC2=O)cc1 (configuration not stated)	x	x	-7.1	x	-4.5	-1.2
